Data as given in ChEMBL document CHEMBL1135482 (J Med Chem, 2002).

How the values were obtained:
[1] = target: T1, Melatonin receptor type 1A (Homo sapiens, UniProt P48039); assay: Binding affinity on human melatonin receptor type 1A stably transfected in human embryonic kidney (HEK 293) using 2-[125I]iodomelatonin as radioligand.; type: cell-based, HEK293
[2] = target: T2, Melatonin receptor type 1B (Homo sapiens, UniProt P49286); assay: Binding affinity on human melatonin receptor type 1B stably transfected in human embryonic kidney (HEK 293) cells using 2-[125I]iodomelatonin as radioligand.; type: cell-based, HEK293
T2 sequence (P49286 whole entry): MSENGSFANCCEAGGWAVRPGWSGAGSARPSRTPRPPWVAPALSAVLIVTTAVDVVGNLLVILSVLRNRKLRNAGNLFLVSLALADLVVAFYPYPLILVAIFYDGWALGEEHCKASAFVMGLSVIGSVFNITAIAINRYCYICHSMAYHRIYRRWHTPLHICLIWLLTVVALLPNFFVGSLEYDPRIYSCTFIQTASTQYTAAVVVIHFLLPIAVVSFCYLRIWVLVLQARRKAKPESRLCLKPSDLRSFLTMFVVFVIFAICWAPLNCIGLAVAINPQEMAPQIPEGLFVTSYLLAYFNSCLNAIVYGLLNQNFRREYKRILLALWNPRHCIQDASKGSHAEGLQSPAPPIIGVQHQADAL

[3] = target: T2, Melatonin receptor type 1B; assay: Intrinsic activity at human Melatonin receptor type 1B evaluated on [35S]GTP-gamma-S, binding in Chinese hamster ovarian (CHO) cells; type: functional, cell-based
[4] = target: T1, Melatonin receptor type 1A; assay: Intrinsic activity evaluated on [35S]GTP -gamma-S binding in Chinese hamster ovarian (CHO) cells, stably expressing human Melatonin receptor type 1A; type: functional, cell-based
[5] = target: T3, Melatonin receptor type 1B (Homo sapiens) (UniProt P49286); assay: Antagonist potency determined against 3 nM melatonin for Melatonin receptor type 1B; type: functional
T3 sequence (whole entry): T2 sequence (P49286 whole entry)
Summary of the method: (§1)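 Antagonist mode of [³⁵S]GTPγS binding on membranes (20 µg/mL) of CHO cells stably expressing human MT₁ or MT₂. […] Incubation 1 h at room temperature, GF/B filtration. Nonspecific binding with 10 µM GTPγS.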

[6] = target: T1, Melatonin receptor type 1A; assay: Antagonist potency determined against 30 nM melatonin for Melatonin receptor type 1A; type: functional; summary of the method: as §1
[7] = target: T1, Melatonin receptor type 1A; assay: Intrinsic activity of Melatonin receptor type 1A evaluated on [35S]GTP-gamma-S, binding in Chinese hamster ovarian (CHO) cells; type: functional, cell-based

T1 sequence (P48039 whole entry): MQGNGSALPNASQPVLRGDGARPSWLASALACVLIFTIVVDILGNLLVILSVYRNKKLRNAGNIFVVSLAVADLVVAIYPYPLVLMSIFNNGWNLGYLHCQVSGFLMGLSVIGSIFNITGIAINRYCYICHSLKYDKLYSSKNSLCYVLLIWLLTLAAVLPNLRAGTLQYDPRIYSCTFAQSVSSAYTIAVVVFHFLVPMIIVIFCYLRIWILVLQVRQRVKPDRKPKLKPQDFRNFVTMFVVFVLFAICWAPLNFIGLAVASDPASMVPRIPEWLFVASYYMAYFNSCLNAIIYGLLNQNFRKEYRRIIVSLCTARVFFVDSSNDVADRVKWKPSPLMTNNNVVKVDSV

SMILES	Ki [1] [nM]	Ki [2] [nM]	EC50 [3] [nM]	EC50 [4] [nM]	Kb [5] [nM]	Kb [6] [nM]	EC50 [7] [nM]
C=CC(=O)NCCc1c(Cc2cccc(OC)c2)oc2ccc(OC)cc12	55	2.76	–	–	–	–	–
CNC(=O)NCCc1c(-c2ccccc2)oc2ccc(OC)cc12	0.04	0.04	–	–	–	–	–
CCCCCOc1ccc2oc(Cc3ccccc3)c(CCNC(C)=O)c2c1	42.7	9.64	–	–	–	–	–
COc1ccc2oc(-c3ccccc3)c(CCNC(C)=O)c2c1	0.01	0.02	0.096	0.17	–	–	–
COc1ccc2oc(Cc3cc(C(F)(F)F)cc(C(F)(F)F)c3)c(CCNC(C)=O)c2c1	476	340	–	–	–	–	–
CCc1ccc2oc(Cc3ccccc3)c(CCNC(C)=O)c2c1	64.4	8.25	–	–	–	–	–
COc1cccc(Cc2oc3ccccc3c2CCNC(C)=O)c1	229	18.6	–	–	–	–	–
COc1ccc2oc(Cc3cccc(Cl)c3)c(CCNC(C)=O)c2c1	7.19	0.22	–	–	–	–	–
COc1cccc(Cc2oc3ccc(OC)cc3c2CCNC(C)=O)c1	40.6	0.32	0.72	37	1.65	26	–
CC(=O)NCCc1c(Cc2ccccc2)oc2ccccc12	155	10.6	> 10000	> 10000	12	27	–
C=CC(=O)NCCc1c(-c2ccccc2)oc2ccc(OC)cc12	0.02	0.01	–	–	–	–	–
COc1ccc2oc(Cc3ccccc3)c(CCNC(C)=O)c2c1	–	0.05	> 10000	21	0.21	–	–
COc1ccc(Cc2oc3ccc(OC)cc3c2CCNC(C)=O)cc1	24	0.5	> 10000	> 10000	0.42	35	–
CCCCCCOc1ccc2oc(Cc3ccccc3)c(CCNC(C)=O)c2c1	8.2	3.21	–	–	–	–	–
COc1ccc2oc(Cc3cccnc3)c(CCNC(C)=O)c2c1	29	3.53	–	–	–	–	–
COc1ccc2oc(Cc3ccccc3OC)c(CCNC(C)=O)c2c1	14.3	0.34	0.41	> 10000	0.88	26	–
CNC(=O)NCCc1c(Cc2ccccc2)oc2ccc(OC)cc12	5.37	0.35	–	–	–	–	–
C=CCC(=O)NCCc1c(Cc2ccccc2)oc2ccc(OC)cc12	3.51	0.06	0.17	25	0.16	–	–
COc1ccc2oc(Cc3c(Cl)cccc3Cl)c(CCNC(C)=O)c2c1	84.5	12.8	–	–	–	–	–
COc1ccc2oc(Cc3ccccc3)c(CCNC(=O)c3ccco3)c2c1	698	36.7	–	–	–	–	–

Continued, values first:

Ki [1] [nM]	Ki [2] [nM]	EC50 [3] [nM]	EC50 [4] [nM]	Kb [5] [nM]	Kb [6] [nM]	EC50 [7] [nM]	SMILES
3.29	0.2	–	–	–	–	–	CCCC(=O)NCCc1c(Cc2ccccc2)oc2ccc(OC)cc12
0.01	0.02	–	–	–	–	–	C=CCC(=O)NCCc1c(-c2ccccc2)oc2ccc(OC)cc12
1.01	0.21	–	–	–	–	–	C/C=C/C(=O)NCCc1c(-c2ccccc2)oc2ccc(OC)cc12
8.67	0.41	–	–	–	–	–	COc1ccc2oc(Cc3ccccc3)c(CCNC(=O)CI)c2c1
31.5	1.52	–	–	–	–	–	COc1ccc2oc(CCCc3ccccc3)c(CCNC(C)=O)c2c1
66.4	2.49	10	481	7	242	–	COc1ccc2oc(CC3CCCCC3)c(CCNC(C)=O)c2c1
–	–	0.39	138	0.24	57	–	C=CCC(=O)NCCc1c(Cc2cccc(OC)c2)oc2ccc(OC)cc12
53.7	0.69	–	–	–	–	–	C=CC(=O)NCCc1c(Cc2ccccc2)oc2ccc(OC)cc12
0.75	0.23	–	–	–	–	–	COc1ccc2oc(Cc3cccc(F)c3)c(CCNC(C)=O)c2c1
288	17	19	> 10000	18	266	–	CCc1ccc2oc(Cc3cccc(OC)c3)c(CCNC(C)=O)c2c1
569	79.9	–	–	–	–	–	CC(=O)NCCc1c(Cc2ccccc2)oc2ccc(O)cc12
12.9	1.7	–	–	–	–	–	COc1ccc2oc(-c3ccccc3)c(CCNC(=O)c3ccco3)c2c1
80	1.17	1.26	–	2.4	89	> 10000	COc1ccc2oc(Cc3cccc(C(F)(F)F)c3)c(CCNC(C)=O)c2c1
